# Measured values reported in PMC4253050 (Cellular signalling, 2014).
# Legend:
# kB2R = target: T1, kB2R (Homo sapiens, UniProt P30411); test: Intracellular Ca2+ response; assay type: cell-based; settings: HEK cells stably expressing kB1R and kB2R; first 1 μM DAKD, then 1 μM KD
# T1 sequence (P30411 1-391): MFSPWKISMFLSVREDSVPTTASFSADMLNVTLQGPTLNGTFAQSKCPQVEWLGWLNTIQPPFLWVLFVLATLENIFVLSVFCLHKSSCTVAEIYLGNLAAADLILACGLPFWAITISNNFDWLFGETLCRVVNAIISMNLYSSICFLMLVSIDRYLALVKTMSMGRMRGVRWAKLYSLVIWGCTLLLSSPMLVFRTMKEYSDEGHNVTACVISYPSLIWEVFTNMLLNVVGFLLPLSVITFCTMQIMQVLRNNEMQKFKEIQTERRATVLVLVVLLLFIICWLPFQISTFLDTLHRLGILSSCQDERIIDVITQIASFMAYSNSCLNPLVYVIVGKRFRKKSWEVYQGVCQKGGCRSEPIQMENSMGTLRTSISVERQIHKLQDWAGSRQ
# [1] = tested on: GPCRs coupled with Gαq (LPA); test: Intracellular Ca2+ response to LPA, HEK cells; assay type: cell-based, human
# How it was run: (§1)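 Cross-desensitization in HEK293 cells stably expressing kB1R, loaded with fura-2 (2 μM, 60 min, 37 °C) on polylysine coverslips. Cells were given thrombin or LPA followed by kB1R agonist, or kB1R agonist first and then thrombin or LPA. [Ca²⁺]i was read as 510 nm emission at 340/380 nm excitation.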
# kB1R [2] = target: T2, kB1R (Homo sapiens, UniProt P46663); test: [3H]DAKD binding and endocytosis assay, cell surface kB1R, HEK293 cells; settings: HEK cells stably expressing kB1R and kB2R; 10 min, 37 °C (DAKD 1 μM), no acid wash; 4 nM [3H]DAKD 90 min on ice; n=3
# T2 sequence (P46663 1-353): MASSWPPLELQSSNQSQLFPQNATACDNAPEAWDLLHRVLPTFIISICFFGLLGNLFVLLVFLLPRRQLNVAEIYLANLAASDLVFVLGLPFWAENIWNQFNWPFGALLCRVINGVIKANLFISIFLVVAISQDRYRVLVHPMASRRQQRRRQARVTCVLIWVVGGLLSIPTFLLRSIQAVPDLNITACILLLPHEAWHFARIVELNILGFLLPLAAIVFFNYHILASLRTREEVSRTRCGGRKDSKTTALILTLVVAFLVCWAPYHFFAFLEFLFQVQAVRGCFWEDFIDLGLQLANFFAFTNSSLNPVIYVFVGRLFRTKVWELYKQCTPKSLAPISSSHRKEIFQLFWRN
# How it was run: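 Confluent monolayers were rinsed three times in warm PBS and exposed to unlabelled agonist or vehicle (PBS). They were washed with ice-cold PBS, and binding was then done on ice. Cells were washed three times in cold PBS, lysed in 0.2 M NaOH and counted by scintillation. Total binding was taken as label bound in cells given PBS alone.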
# [3] = tested on: human lung microvascular endothelial cells (HLMVEC); test: Transendothelial electrical resistance; assay type: cell-based; settings: cytokine-treated HLMVEC; 100 nM; BK in the presence of MGTA; n = 4
# How it was run: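 Primary HLMVEC (passage 3–6) were grown to confluence on gold electrodes coated with 10 μg/ml fibronectin. Cells were cytokine-primed for 16 h with IL-1β plus 100 U/ml IFN-γ, then moved to EBM-2 with 1% FBS for 1 h and impedance-monitored (ECIS) until baseline was stable. BK samples were pretreated with 40 μM MGTA. Cells received ±100 nM BK for 10 min, then 100 nM DAKD or vehicle, with or without 200 μM pyrogallol; TER recorded.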
# kB1R [4] = target: T2, kB1R; test: Phosphoinositide turnover; assay type: cell-based; settings: stably co-expressing HEK cells; 1 μM
# kB1R [5] = target: T2, kB1R; test: [3H]Arachidonic acid release, kB1R-mediated, cells co-expressing kB1R and kB2R; assay type: cell-based; settings: stably co-expressing HEK cells (so in the source); 1 μM
# How it was run: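 Cells at ~80% confluence were labelled for 18–24 h in growth medium with 0.1% FBS and 1 μCi/ml [³H]arachidonic acid. They were washed three times in HAM's/F12 buffer (HEPES, NaHCO₃, 0.1% fat-free BSA), then incubated with agonist in that buffer at 37 °C. Released label in the collected medium was counted by liquid scintillation.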
# kB1R [6] = target: T2, kB1R; test: Intracellular Ca2+ response; assay type: cell-based; settings: for effect of pre-stimulation on kB1R response: kB1R expressing cells, discussion summary
# How it was run: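 Receptor-expressing HEK cells were grown to 80% confluence on polylysine-coated glass coverslips. They were loaded with 2 μM fura-2/AM for 60 min at 37 °C. For pre-stimulation, cells received vehicle or a kinin agonist (e.g. 1 μM BK) for 10 min, then a kB1R agonist. The [Ca²⁺]i rise was quantified as area under the curve and plotted against log dose; n=3, mean ± SE.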
# [7] = tested on: protease activated receptor; test: Intracellular Ca2+ response to thrombin, HEK cells; assay type: cell-based, human
# How it was run: as §1
# [8] = HEK cells stably expressing kB1R
# [9] = HEK cells stably expressing kB1R or kB2R
substance,measurement,setting,value
des-Arg^10-kallidin [DAKD],calcium response to 1 μM KD added after pre-stimulation with kB1R agonist,kB2R,second robust increase
same,effect of kB1R agonist on calcium response to subsequent LPA,[1]; [8],did not reduce the calcium response
same,"inhibition of [3H]-DAKD binding, without acid washing",kB1R [2],~ 80%
same,increase in TER,[3],substantial and prolonged
same,IP3 turnover response,kB1R [4],responded robustly
same,arachidonic acid release response,kB1R [5],responded robustly
des-Arg^9 -HOE-140 [des-Arg-HOE140],"inhibition of [3H]-DAKD binding, without acid washing",kB1R [2],~ 80%
lysophosphatidic acid [LPA],effect of LPA on kB1R response to subsequent DAKD,kB1R [6]; [8],did not decrease the kB1R response
same,effect of pre-stimulation on kB1R response,kB1R [6],did not reduce the kB1R response
same,increase in [Ca2+]i by LPA,[1]; HEK cells expressing kB1R,relatively lower calcium response than thrombin
same,"cross-desensitization between kB1R, kB2R and LPA",[1]; [9],Lack of cross-desensitization
thrombin,increase in [Ca2+]i by thrombin,[7]; [8],large increase in [Ca^2+]i
same,"cross-desensitization between kB1R, kB2R and thrombin",[7]; [9],Lack of cross-desensitization
same,effect of thrombin on increase in [Ca2+]i induced by subsequent DABK (1 μM),kB1R [6]; [8],did not inhibit the increase in [Ca^2+]i
same,effect of pre-stimulation on kB1R response,kB1R [6],did not reduce the kB1R response
